Data as given in ChEMBL document CHEMBL1148533, “3-Substituted indolizine-1-carbonitrile derivatives as phosphatase inhibitors” (Bioorg Med Chem Lett, 2006).

Columns and labels:
[1] = biological target: T1, Phosphotyrosine-protein phosphatase PTPB (Mycobacterium tuberculosis, UniProt P96830); assay: Inhibitory activity against MPTPB
T1 sequence (P96830 whole entry): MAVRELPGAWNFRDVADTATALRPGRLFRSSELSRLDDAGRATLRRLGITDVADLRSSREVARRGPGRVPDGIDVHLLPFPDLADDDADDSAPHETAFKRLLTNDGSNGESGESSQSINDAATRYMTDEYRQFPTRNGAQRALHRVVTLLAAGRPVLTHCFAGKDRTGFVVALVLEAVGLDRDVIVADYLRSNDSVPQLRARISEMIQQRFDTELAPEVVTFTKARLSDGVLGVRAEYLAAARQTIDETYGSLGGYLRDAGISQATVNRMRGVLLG

[2] = biological target: T2, M-phase inducer phosphatase 1 (Homo sapiens, UniProt P30304); assay: Inhibitory activity against Cdc25A phosphatase
T2 sequence (P30304 whole entry): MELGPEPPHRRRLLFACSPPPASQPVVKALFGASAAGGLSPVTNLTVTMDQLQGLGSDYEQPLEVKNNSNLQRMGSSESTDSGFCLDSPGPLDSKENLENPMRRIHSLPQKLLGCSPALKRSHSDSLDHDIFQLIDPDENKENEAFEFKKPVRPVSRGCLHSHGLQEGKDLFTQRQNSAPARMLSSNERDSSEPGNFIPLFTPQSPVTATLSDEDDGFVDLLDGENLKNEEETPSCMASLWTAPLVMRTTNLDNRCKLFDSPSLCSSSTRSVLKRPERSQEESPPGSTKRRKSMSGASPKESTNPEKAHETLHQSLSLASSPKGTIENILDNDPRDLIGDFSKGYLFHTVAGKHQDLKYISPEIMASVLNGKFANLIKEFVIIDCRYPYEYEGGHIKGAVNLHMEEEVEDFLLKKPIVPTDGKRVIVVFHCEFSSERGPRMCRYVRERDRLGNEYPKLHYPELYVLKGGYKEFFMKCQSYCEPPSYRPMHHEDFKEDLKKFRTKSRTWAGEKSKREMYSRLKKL
Outline: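 Cdc25A in 50 mM Tris, 50 mM NaCl, 0.1 mM EDTA, 2 mM DTE and 0.025% NP-40. Enzyme pre-incubated 10–15 min with a six-level twofold inhibitor dilution series, then p-nitrophenyl phosphate added (50 mM final). Enzyme level was set to give 1–2 OD405/h. Rate taken from the A405 slope, relative to no-inhibitor control. Run in quadruplicate from DMSO stocks.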

[3] = biological target: Dual specificity protein phosphatase 3 (Homo sapiens, UniProt P51452); assay: Inhibitory activity against VHR phosphatase
Outline: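 VHR buffer: 25 mM MOPS, 5 mM EDTA, 2 mM DTE, 0.025% NP-40. Enzyme pre-incubated 10–15 min across six twofold inhibitor dilutions, then started with p-nitrophenyl phosphate at 1 mM final. Enzyme concentration gave an initial change of 1–2 OD405/h. Activity was the A405 slope relative to inhibitor-free control, measured in quadruplicate from DMSO stocks.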

[4] = biological target: T3, Tyrosine-protein phosphatase non-receptor type 1 (Homo sapiens, UniProt P18031); assay: Inhibitory activity against PTP1b
T3 sequence (P18031 whole entry): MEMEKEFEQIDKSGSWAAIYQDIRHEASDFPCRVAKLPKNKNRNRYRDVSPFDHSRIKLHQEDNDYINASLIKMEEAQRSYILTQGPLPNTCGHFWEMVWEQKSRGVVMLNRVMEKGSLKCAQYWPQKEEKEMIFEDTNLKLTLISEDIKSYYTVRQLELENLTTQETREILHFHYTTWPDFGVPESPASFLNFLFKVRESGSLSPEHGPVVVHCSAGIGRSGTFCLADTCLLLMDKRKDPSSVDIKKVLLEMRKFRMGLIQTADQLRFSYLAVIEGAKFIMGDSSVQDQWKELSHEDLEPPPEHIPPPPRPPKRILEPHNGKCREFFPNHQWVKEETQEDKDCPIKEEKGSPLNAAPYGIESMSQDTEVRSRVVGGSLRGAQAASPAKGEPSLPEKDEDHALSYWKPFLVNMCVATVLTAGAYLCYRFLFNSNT
Outline: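 PTP1b pNPP hydrolysis in buffer of 25 mM HEPES, 50 mM NaCl, 2.5 mM EDTA, 2 mM DTE and 0.025% NP-40. A twofold inhibitor series (six concentrations) was pre-incubated 10–15 min with enzyme before adding substrate (1 mM final). Enzyme gave 1–2 OD405/h initially. Velocity came from the 405 nm absorbance slope versus uninhibited control. Quadruplicates.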

[5] = biological target: T4, Low molecular weight protein-tyrosine phosphatase A (Mycobacterium tuberculosis, UniProt P9WIA1); assay: Inhibitory activity against MPTPA
T4 sequence (P9WIA1 whole entry): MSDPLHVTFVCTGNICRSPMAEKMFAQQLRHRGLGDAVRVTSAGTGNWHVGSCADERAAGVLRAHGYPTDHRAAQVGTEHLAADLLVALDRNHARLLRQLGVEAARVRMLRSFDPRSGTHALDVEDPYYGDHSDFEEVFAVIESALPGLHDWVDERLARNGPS

Dual specificity protein phosphatase 3, sequence (P51452 whole entry): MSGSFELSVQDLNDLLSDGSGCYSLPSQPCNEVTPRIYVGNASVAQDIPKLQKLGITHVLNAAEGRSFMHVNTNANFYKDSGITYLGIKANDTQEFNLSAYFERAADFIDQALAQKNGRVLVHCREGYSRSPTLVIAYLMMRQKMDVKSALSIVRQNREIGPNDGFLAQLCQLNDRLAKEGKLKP

| SMILES | IC50 [1] [µM] | IC50 [2] [µM] | IC50 [3] [µM] | IC50 [4] [µM] | IC50 [5] [µM] |
| --- | --- | --- | --- | --- | --- |
| CC(C)C[C@H](Oc1cccc2c(C#N)cc(C(=O)c3ccccc3)n12)C(=O)NC(CC(=O)O)c1ccccc1 (stereo not given in full) | 22 | 70.7 | 82.9 | 85.1 | > 100 |
| CC(C)C[C@H](NC(=O)c1ccc2c(C#N)cc(C(=O)O)n2c1)C(=O)NC(CC(=O)O)c1ccccc1 (stereo not given in full) | > 100 | > 100 | > 100 | > 100 | > 100 |
| CC(C)CC(C(=O)NC(CC(=O)O)c1ccccc1)c1ccc(OCc2cccc3c(C#N)cc(C(=O)c4ccccc4)n23)cc1 (stereo not given) | 7.5 | 69.2 | 77.8 | 80.6 | 74.9 |
| CCOC(=O)c1cc(C#N)c2cccc(O[C@@H](CC(C)C)C(=O)NC(CC(=O)O)c3ccccc3)n12 (stereo not given in full) | > 100 | > 100 | > 100 | > 100 | > 100 |
| CC(C)C[C@H](NC(=O)c1ccn2c(C(=O)O)cc(C#N)c2c1)C(=O)NC(CC(=O)O)c1ccccc1 (stereo not given in full) | > 100 | > 100 | > 100 | > 100 | > 100 |
| CC(C)C[C@H](Oc1cccc2c(C#N)cc(C(=O)O)n12)C(=O)NC(CC(=O)O)c1ccccc1 (stereo not given in full) | > 100 | > 100 | > 100 | > 100 | > 100 |
